Measurements published in PMC10655810 (Journal of Agricultural and Food Chemistry, 2023).

Key:
RmuAP1CD = test: Effects of chemicals; type: biochemical, Rhodotorula mucilaginosa; settings: same test as Table 1; preincubation 37 °C, 3 h; BSA, pH 2.5
Procedure, shortened: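 Residual activity was then measured with 10 μg enzyme and 5 mg BSA per 1 mL at pH 2.5 for 1–1.5 h. The reaction was stopped with cold TCA (10% w/v final), centrifuged, and supernatant A280 read. Triplicate.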

BSA = settings: cited from earlier work
pepsin = pepsin (Sus scrofa, UniProt P00791); test: biochemical; parameters: species or system porcine; settings: for Proteolytic activity of pepsin (residual activity): pH 2.5
[1] = BSA denatured by 10 min preincubation at pH 0.8

pepsin, sequence (P00791 60-385): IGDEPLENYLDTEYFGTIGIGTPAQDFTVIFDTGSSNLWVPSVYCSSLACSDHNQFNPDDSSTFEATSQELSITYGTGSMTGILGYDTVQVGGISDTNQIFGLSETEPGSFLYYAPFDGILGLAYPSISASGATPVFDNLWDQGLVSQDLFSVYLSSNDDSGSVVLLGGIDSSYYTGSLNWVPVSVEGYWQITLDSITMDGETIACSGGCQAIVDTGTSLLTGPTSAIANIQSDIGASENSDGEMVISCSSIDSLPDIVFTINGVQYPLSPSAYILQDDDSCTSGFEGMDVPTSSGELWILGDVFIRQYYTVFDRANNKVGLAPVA

With Triton X-100 the “Effect on the proteolytic activity of RmuAP1CD (in words)” value (“Effect on the proteolytic activity” for short) (RmuAP1CD) was “moderately inhibited”.

For pepsin, the “Activity of pepsin on HCl-denatured BSA at pH 4.5” value (BSA; [1]) is listed as 65%, the “pH of peak activity of pepsin on HCl-denatured BSA” value (BSA; [1]) is listed as 3.0 and the “Optimum pH of pepsin for BSA” value (BSA; native BSA, pH 1.0 to 5.5) is listed as “about 1.7”. The “Activity of pepsin on BSA at pH 4.0, of its peak value” (BSA; native BSA) was 10%.

In the case of pepstatin A, the “Effect on the proteolytic activity” value (RmuAP1CD) is reported as “drastically inhibited”.

For `OCCS` [β-ME, β-mercaptoethanol], the “Proteolytic activity of pepsin (residual activity)” value (pepsin) was 90 ± 1.0% and the “Effect on the proteolytic activity” value (RmuAP1CD) was “did not influence the peptidase activity”.

With `O=S(=O)(F)Cc1ccccc1` [PMSF, phenylmethylsulfonyl fluoride] the “Effect on the proteolytic activity” value (RmuAP1CD) was “unaffected”.

In the case of `O=C(O)CN(CCN(CC(=O)O)CC(=O)O)CC(=O)O` [EDTA, ethylenediaminetetraacetic acid], the remaining activity at 5000 µM (pepsin; pH 2.5, read-out: Proteolytic activity of pepsin (residual activity)) is reported as 95 ± 2.5% and the “Effect on the proteolytic activity” value (RmuAP1CD) is reported as “unaffected”.

With `CCCCCCCCCCCCOS(=O)(=O)[O-].[Na+]` [SDS, sodium dodecyl sulfate] the “Proteolytic activity of pepsin (residual activity)” value (pepsin) was 30 ± 4.0% and the “Effect on the proteolytic activity” value (RmuAP1CD) was “moderately inhibited”.
